Assay outcomes from PubChem.
Only some compounds are listed: those with a hit (about 4.7% of all), similar ones and a draw of the others.
IMP-1 inh: IMP-1 metallo-beta-lactamase inhibitors, primary screen, biochemical, epi-absorbance readout, Pseudomonas aeruginosa enzyme; purified IMP-1, nitrocefin hydrolysis, epi-absorbance fluorescence; inhibition, % at 5.6 µM; 290,000 tested, 0.45% active; AID 1556, 2009;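 active = inhibition above the mean plus 3 SD of all compounds in the same screening run, cut at about 4.5% in these data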
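Assay system: purified recombinant IMP-1 beta-lactamase. Input: IMP-1 0.2 nM before substrate addition. Buffer or medium: Zinc- and detergent-supplemented HEPES buffer, pH 7.1. Schedule: 25 °C, 15 min preincubation, 25 min reaction. Signal: Epi-absorbance fluorescence, 480 nm excitation, 530 nm emission. Evaluation: percent inhibition from optical density relative to buffer-blank wells.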
VIM-2 inhibitor: VIM-2 metallo-beta-lactamase inhibitors, primary screen, biochemical, epi-absorbance readout, Pseudomonas aeruginosa enzyme | purified VIM-2, nitrocefin hydrolysis, epi-absorbance fluorescence | inhibition, % at 5.6 µM | 290,000 tested, 0.89% active | AID 1527, 2009;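 active = inhibition above the mean of all tested compounds plus 3 SD, cutoff set per screening run, cut at about 7.5% in these data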;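 also: red hydrolysis product quenches plate fluorescence so inhibitors raise well fluorescence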
aSyn UTR inh: MLPCN primary screen, SNCA 5' untranslated region; alpha-synuclein 5'UTR reporter, inhibitor activity; inhibition, % (tested at 7.5 µM); 300,000 tested, 0.82% active; AID 1813, 2009; in the data active = inhibition above about 60%; inconclusive = no clear call, values can overlap the other calls;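 also: H4 neuroglioblastoma cells stably carrying SNCA 5'UTR luciferase fusion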
697 NFkB inh: inhibitors of PMA/ionomycin-induced NF-kB reporter, 697 cells, primary screen, B-cell NF-kB inhibitor project, cell-based, luminescence, uHTS. 697 B-cell NF-kB luciferase reporter, 16 h. inhibition, % at 4 µM. 330,000 tested, 0.33% active; in the data active = inhibition above about 35%
Mdm2-MdmX inh: inhibitors of human Mdm2-MdmX association, primary screen, cell-based, luminescence, split luciferase, SaOS-2, uHTS; SaOS-2 split-luciferase Mdm2/MdmX complementation; AID 485346, 2010; Protein Mdm4 (Homo sapiens) + E3 ubiquitin-protein ligase Mdm2 (Homo sapiens), …; 330,000 tested, 3% active; inhibition, % at 8 µM;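 active = inhibition of at least 50% at 8 µM in the primary screen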
Target sequence (O15151 whole entry, looked up): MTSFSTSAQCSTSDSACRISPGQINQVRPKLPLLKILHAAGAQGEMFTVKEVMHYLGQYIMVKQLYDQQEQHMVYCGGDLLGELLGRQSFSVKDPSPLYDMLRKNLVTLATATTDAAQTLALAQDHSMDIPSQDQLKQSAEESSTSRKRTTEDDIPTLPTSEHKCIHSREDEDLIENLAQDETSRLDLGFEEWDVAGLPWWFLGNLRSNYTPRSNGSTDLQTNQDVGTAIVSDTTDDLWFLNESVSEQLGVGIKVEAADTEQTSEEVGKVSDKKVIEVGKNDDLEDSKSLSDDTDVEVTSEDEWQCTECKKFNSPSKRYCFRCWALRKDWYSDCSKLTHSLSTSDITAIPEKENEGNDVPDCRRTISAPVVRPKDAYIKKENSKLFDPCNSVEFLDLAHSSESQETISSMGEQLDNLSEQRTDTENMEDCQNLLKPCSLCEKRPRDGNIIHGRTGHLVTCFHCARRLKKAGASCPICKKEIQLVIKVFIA
Target sequence (Q00987 whole entry, looked up): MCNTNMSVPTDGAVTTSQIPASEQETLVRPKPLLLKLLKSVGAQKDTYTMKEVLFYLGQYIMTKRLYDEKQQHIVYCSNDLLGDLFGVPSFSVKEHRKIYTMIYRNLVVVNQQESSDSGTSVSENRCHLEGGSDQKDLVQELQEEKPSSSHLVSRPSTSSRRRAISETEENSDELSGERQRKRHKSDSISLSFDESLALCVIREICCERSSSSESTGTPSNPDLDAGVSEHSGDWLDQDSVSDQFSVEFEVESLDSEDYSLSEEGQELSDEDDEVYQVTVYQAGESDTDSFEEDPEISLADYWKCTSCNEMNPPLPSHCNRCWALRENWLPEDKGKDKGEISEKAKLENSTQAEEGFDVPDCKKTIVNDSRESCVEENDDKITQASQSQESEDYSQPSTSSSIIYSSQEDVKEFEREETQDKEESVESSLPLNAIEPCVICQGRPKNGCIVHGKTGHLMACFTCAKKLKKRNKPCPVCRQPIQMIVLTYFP
Jurkat NFkB inh: inhibitors of induced NF-kB luciferase reporter, primary screen, TCR NF-kB activation inhibitor project, cell-based, luminescence, uHTS. Jurkat, PMA/ionomycin-induced NF-kB luciferase reporter. inhibition, % at 4 µM. 330,000 tested, 0.53% active. AID 435003, 2010; in the data active = inhibition above about 50%
697 NFkB conf: PMA/ionomycin-induced NF-kB reporter inhibitors, 697 retest, confirmation, B-cell NF-kB inhibitor project, cell-based, luminescence, single concentration; shares compounds with 697 NFkB inh; 697 B-cell NF-kB luciferase, 16 h; inhibition, % at 4 µM; 2,000 tested, 35% active; in the data active = inhibition mostly above about 28%, no sharp cut-off; inactive = mostly below about 22%
Hits are given with their value; – = inactive; ? = inconclusive; · = no result shown.

SMILES | IMP-1 inh | VIM-2 inhibitor | aSyn UTR inh | 697 NFkB inh | Mdm2-MdmX inh | Jurkat NFkB inh | 697 NFkB conf
COc1ccccc1-c1nnc(SC(C(=O)c2c[nH]c3ccccc23)c2ccccc2)n1C (configuration not stated) | – | – | – | – | – | – | ·
CC(=O)Nc1ccc(/C=C(\C#N)C(=O)NC2CCCCC2)cc1 | – | – | – | 45.9 | – | – | –
N#Cc1ccccc1COc1ccc(/C=C/C(=O)O)cc1 | – | – | 71 | 39 | – | – | 38
CC(C)C[C@H](NC(=O)[C@@H]1Cc2c([nH]c3ccccc23)C2c3ccccc3C(=O)N21)C(=O)N1CCC[C@@H]1C(=O)O (some centres not stated) | – | – | – | – | – | – | ·
Cc1cc(N2CCN(C)CC2)nc2ccc(NC(=S)N3CCN(c4cccc(Cl)c4)CC3)cc12 | – | – | – | – | – | – | ·
CCC(CC)C(=O)Nc1ccc(Sc2ccc([N+](=O)[O-])cc2)cc1 | – | – | – | 37 | – | – | 30
COc1ncnc2c1oc1nc(CC(C)C)c3c(c12)CCCC3 | – | – | · | · | · | · | ·
NCC(O)COCCC12CC3CC(CC(C3)C1)C2 (configuration not stated) | – | – | – | – | – | – | ·
COc1cc(OC)cc(-c2nnc(Nc3nc4c(F)cccc4s3)o2)c1 | – | – | – | 39 | – | – | –
N=c1c2c(n(Cc3ccccc3)c3c1CCC3)CCC2 | – | – | – | – | – | – | ·
CN(CCO)c1c2c(nc3cc(-c4cccc(F)c4)nn13)CCCC2 | – | – | – | – | – | – | ·
C#CC(C)(C)NC(=O)c1ccc(-c2ccccc2F)cc1 | – | – | – | – | – | – | ·
CCCCc1ccc(-c2csc(/C(C#N)=C\c3ccc(C)o3)n2)cc1 | – | – | – | – | – | – | ·
COc1cc(C(C)=O)ccc1OCC(O)CN1CCN(c2cc(C)cc(C)c2)CC1 (configuration not stated) | – | – | – | – | – | – | ·
CCOc1cc(/C=C2\N=C(SC(C)C(N)=O)N(c3ccc(OC(F)F)cc3)C2=O)ccc1O (configuration not stated) | – | – | – | 41 | – | – | –
CCOc1ccc(NC(=O)CCNC(=O)Cn2cnc3ccccc3c2=O)cc1 | – | – | – | – | – | – | ·
CC(C)CN(C(=O)COc1cccc(-n2cnnn2)c1)C1CCS(=O)(=O)C1 (configuration not stated) | – | – | – | – | – | – | ·
O=C(N/N=C/c1c(Cl)cccc1Cl)c1ccc(-n2cnnn2)cc1 | · | · | · | – | – | – | ·
CCC(C)Sc1ccc([C@H]2N[C@@](C)(C(=O)OC)[C@H]3C(=O)N(CC)C(=O)[C@@H]23)cc1OC (some centres not stated) | · | · | · | – | – | – | ·
COc1ccc(-c2ccc(C)cc2)cc1[C@H]1[C@H]2C=CC[C@@H](C)[C@@H]2C(=O)N1Cc1ccccc1 | · | · | – | 41.3 | – | – | 49.3
NC(=O)CSc1nc2ccccc2nc1SCC(N)=O | – | – | – | – | – | – | ·
NC(=O)CSC1=N/C(=C\c2ccco2)C(=O)N1c1ccc(OC(F)F)cc1 | – | – | – | – | – | – | ·
CC(=O)c1c(C)[nH]c(C(=O)N2CCc3ccccc3C2)c1C | – | – | – | 42 | – | – | –
O=C(c1ccoc1)N1CCC2(CC1)Oc1ccc(F)cc1C(=O)C21CC(c2ccc(Cl)cc2)=NO1 (configuration not stated) | · | · | – | 36 | – | – | –
N#Cc1ccc(C2=NC(C(F)(F)F)(C(F)(F)F)c3c(n(Cc4ccco4)c(=O)[nH]c3=O)N2)cc1 | – | – | – | – | – | – | ·
SMILES | IMP-1 inh | VIM-2 inhibitor | aSyn UTR inh | 697 NFkB inh | Mdm2-MdmX inh | Jurkat NFkB inh | 697 NFkB conf
Cc1ccc(S(=O)(=O)Oc2ccc(/C=C(/NC(=O)c3ccccc3)C(=O)NC(C)C(=O)O)cc2)cc1 (configuration not stated) | – | – | – | – | – | – | ·
Cc1ccc(S(=O)(=O)Nc2ccc3c(c2)n(C)c(=O)n3C)cc1 | – | – | – | 47 | – | – | 29
COc1ccc(NS(=O)(=O)c2ccc(-c3coc(C)n3)cc2)cc1OC | – | – | – | 40.5 | – | – | 59.5
N#Cc1ccccc1S(=O)(=O)N1CCC(C(=O)Nc2cccc(C(=O)NC3CC3)c2)CC1 | · | · | · | – | – | – | ·
COc1ccc(CC(=O)Nc2cccc3c2CCCC3)cc1 | – | – | – | – | – | – | ·
Cc1ccc(S(=O)(=O)CC2CSc3nc4ccccc4n32)cc1 (configuration not stated) | – | – | – | 61.8 | – | – | 75.2
CCN1C(=O)c2cccc3c(S(=O)(=O)Nc4ccncc4)ccc1c23 | – | – | – | 37.3 | – | – | –
CC(=O)c1cc(F)ccc1OCC(=O)N1CCN(c2ccc(F)cc2)CC1 | – | – | – | 36.1 | – | – | –
CN1CCN(C2=Cc3ccccc3Sc3cc(F)c(F)cc32)CC1 | – | – | – | – | – | – | ·
COc1ccccc1-c1sc2ccccc2c1-c1ccccc1OC | · | · | · | – | – | – | ·
CC[C@]1(C(=O)OC)[C@H]2C(=O)N(Cc3ccccc3)C(=O)[C@H]2[C@H]2CN(C)C(=NC)N21 | · | · | · | – | – | · | ·
CC(C)(C)c1ccc(-c2noc(CCC(=O)NCC3CCCO3)n2)cc1 (configuration not stated) | – | – | 104.2 | 95.9 | – | – | 87.5
O=C(c1ccc(OC2CCN(CCc3ccccc3)CC2)cc1)N1CCC[C@H]1CO | – | – | – | – | – | – | ·
Cc1nc2nc(C)c(NS(=O)(=O)c3ccc(C4CCCCC4)cc3)c(=O)n2[nH]1 | – | – | – | – | – | – | ·
O=C(/C=C/Nc1ccc(Br)cc1F)c1ccco1 | – | – | ? | – | – | – | –
Cc1c(/N=C(\[O-])Nc2ccc(Br)cc2)sn[n+]1C | – | – | 89 | – | – | – | –
Cc1c(CCC(=O)NCCCn2ccnc2)c(=O)oc2c(C)c3oc4c(c3cc12)CCCC4 | – | 9.6 | – | 38 | – | – | 23
C=CC(n1cncn1)C(O)(c1ccccc1)c1ccccc1 (configuration not stated) | · | · | – | – | – | – | ·
O=C(NCc1ccccc1)C1=C[C@@H](C2CC2)C[C@@H](OCc2ccc(CO)cc2)O1 | – | – | – | – | – | – | ·
CCCCn1c(=N)c(S(=O)(=O)c2ccc(Br)cc2)cc2c(=O)n3cccc(C)c3nc21 | – | – | – | – | – | – | ·
O=C(Nc1nc2ccc(Cl)cc2s1)c1ccco1 | – | – | – | – | – | – | –
CN(C)c1ccc(N=Nc2ccccc2Br)cc1 | – | – | – | – | – | – | –
